Data on one compound can be found in ChEMBL document CHEMBL1275462 (Antimicrob Agents Chemother, 2008).

In this experiment the test system is Staphylococcus aureus. The experiment in a line: Antimicrobial activity against methicillin-resistant Staphylococcus aureus USA300 assessed as concentration required for bacterial subpopulation growth. It counts as functional. The procedure, abridged: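 Etest (manufacturer's method) and population analysis: overnight cultures serially diluted and plated on TSA with increasing oxacillin or BPR, CFU counted after 48 h at 37°C. Colonies from subpopulations growing at high oxacillin or BPR were picked, restreaked on antibiotic-free TSA for three passages, then retested by population analysis.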

SMILES strings stand for the structures.

On to `Nc1nc(/C(=N/O)C(=O)N[C@@H]2C(=O)N3C(C(=O)O)=C(/C=C4\CCN([C@@H]5CCNC5)C4=O)CS[C@H]23)ns1` [CEFTOBIPROLE], for which the Activity stood at 1.5 µg/mL.
